Measured values pooled from the literature.
Protocols differ between the studies behind these lines.
Effect on: enzyme activity
Mode: inhibitor
rep main protease: Replicase polyprotein 1ab, main protease (rep, Severe acute respiratory syndrome coronavirus 2, UniProt P0DTD1)
rep papain-like protease: Replicase polyprotein 1ab, papain-like protease (rep, Severe acute respiratory syndrome coronavirus 2, UniProt P0DTD1)

| Structure (SMILES) | target | assay | conditions | inhibition [%] |
| --- | --- | --- | --- | --- |
| Cn1c(C(=O)Nc2ccc(Cl)cc2)cc2c(=O)n3ccccc3nc21 | rep main protease |  | 100 µM | 33 |
| COc1cc(O)c2c(c1)OC/C(=C\c1ccc(O)cc1)C2=O | rep main protease |  | 20 µM | 16.7 |
| Cc1ncc(/C=C\C(=O)NC[C@@H]2CC3(CCC3)CN2C(=O)[C@@H]2CC(=O)NC(=O)N2)c(=O)[nH]1 | rep main protease |  | 5 µM | 16.1 |
| Cc1ccc(NC(=O)c2cc3c(=O)n4cccc(C)c4nc3n2C)cc1Cl | rep main protease |  | 10 µM | 16 |
| COc1cc(CC(C)NCc2cc(NC(=O)c3ccccn3)cc(C(=O)N(C)C)c2)ccc1O (centres unmarked) | rep main protease |  | 100 µg/mL | 5.47 |
| O=C1C=CC(=O)c2ccccc21 | rep main protease |  | 0.1 µM | 25 |
| CN(C)C(=S)SC(=S)N(C)C | rep main protease |  | 20 µM | -6.7 |
| Cc1ccc(-n2cccc2)c(NC(=O)Nc2ccccc2C(F)(F)F)c1 | rep main protease |  | 20 µM | 11.4 |
| O=C(O)[C@H]1O[C@@H](Oc2cc3oc(-c4ccc(O)cc4)cc(=O)c3c(O)c2O)[C@H](O)[C@@H](O)[C@@H]1O | rep main protease |  | 10 µM | 18.9 |
| CC1=C2CC(C(=O)N[C@@H]3CN(C(=O)c4cc5ccccc5o4)Cc4nccn4C3)=CN=C2NN1 | rep main protease |  | 5 µM | 11.3 |
| O=C(O)c1cc(O)c2c(c1)C(=O)c1cccc(O)c1C2=O | rep main protease |  | 10 µM | 7.8 |
| Cc1cccc2cc(/C=N\c3ccc(-c4nc5ccccc5[nH]4)cc3)c(Cl)nc12 | rep papain-like protease |  | 100 µM | 44.9 |
| Cc1cc(OCc2ccccc2)c2c(c1)C(=O)C=CC2=O | rep main protease |  | 0.1 µM | 28.1 |
| O=C(Oc1cncc(Br)c1)c1cccc2[nH]ccc12 | rep main protease | fluorescence | 10 µM, pH 7.2 | 100 |
| C[C@@H]1O[C@@H](OC[C@H]2O[C@@H](OCCc3ccc(O)c(O)c3)[C@H](OC(=O)/C=C/c3ccc(O)c(O)c3)[C@@H](O)[C@@H]2O)[C@H](O)[C@H](O)[C@H]1O | rep main protease |  | 10 µM | 61.7 |
| COc1ccc2nc(Cl)c(/C=N/c3ccc(-c4nc5ccccc5[nH]4)cc3)cc2c1 | rep papain-like protease |  | 10 µM | 2.1 |
| COc1c(-c2ccc(O)c(CC=C(C)C)c2)oc2cc(O)cc(O)c2c1=O | rep main protease |  | 8 µM | 16.9 |
| O=c1cc(-c2ccc(O)cc2)oc2cc(O)c(O)c(O)c12 | rep main protease |  | 100 µM | 102 |
| NC(=O)CSc1nnc2c3ccccc3nc(-c3ccc(F)cc3)n12 | rep main protease |  | 20 µM | 20.1 |
| O=C(O)/C=C/c1ccc(O)c(O)c1 | rep main protease | FRET | 10 µM, 10 min | < 25 |
| Cc1cccn2c(=O)c3cc(C(=O)Nc4ccc(N(C)C)cc4)n(C)c3nc12 | rep main protease |  | 100 µM | 33 |
| O=c1c(O)c(-c2ccc(O)cc2)oc2cc(O)cc(O)c12 | rep main protease |  | 20 µM | 12 |
| CN(C)C(=O)COC(=O)Cc1ccc(OC(=O)c2ccc(NC(=N)N)cc2)cc1 | rep main protease |  | 10 µM | 6 |
